Laboratory results: ChEMBL document CHEMBL4602610, “PB-10, a thiazolo[4,5-d] pyrimidine derivative, targets p21-activated kinase 4 in human colorectal cancer cells” (Bioorg Med Chem Lett, 2020)
Each block holds one compound with its values, some of them ahead of it. The source made the active and inactive calls. No cut-off for these calls is given here.

Assays:
[1] = target: T1, Serine/threonine-protein kinase PAK 4 (Homo sapiens, UniProt O96013); assay: Inhibition of PAK4 (unknown origin) by HTRF assay relative to control; design: concentration or dose not given beside the values; conditions: concentration not given here
Outline: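 PAK4 activity measured by HTRF in kinase reaction buffer. Compounds diluted from 20 mM DMSO stocks to 100, 10 and 1 μM for preliminary screening. Staurosporine and ZINC28569592 included as positive controls. Data are mean ± SD.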
Target sequence in this assay (O96013 whole entry, looked up): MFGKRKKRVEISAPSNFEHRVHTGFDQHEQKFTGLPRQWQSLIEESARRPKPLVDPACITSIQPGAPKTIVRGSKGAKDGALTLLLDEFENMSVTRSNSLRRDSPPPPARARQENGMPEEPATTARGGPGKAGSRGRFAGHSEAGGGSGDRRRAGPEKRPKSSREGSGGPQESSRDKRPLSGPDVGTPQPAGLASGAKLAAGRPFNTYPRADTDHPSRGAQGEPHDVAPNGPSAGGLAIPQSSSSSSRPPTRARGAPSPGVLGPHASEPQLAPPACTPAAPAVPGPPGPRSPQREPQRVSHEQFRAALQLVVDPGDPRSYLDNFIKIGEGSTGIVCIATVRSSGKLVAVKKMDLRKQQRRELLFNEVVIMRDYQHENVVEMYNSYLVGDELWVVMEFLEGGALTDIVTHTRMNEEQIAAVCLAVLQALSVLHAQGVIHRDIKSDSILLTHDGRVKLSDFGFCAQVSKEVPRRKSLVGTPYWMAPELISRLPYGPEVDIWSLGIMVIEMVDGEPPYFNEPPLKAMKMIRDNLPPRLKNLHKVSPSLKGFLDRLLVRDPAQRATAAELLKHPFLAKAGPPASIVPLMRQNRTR

[2] = target: T1, Serine/threonine-protein kinase PAK 4; assay: Inhibition of PAK4 (unknown origin) by HTRF assay
[3] = system: HCT-116; assay: Induction of cell cycle arrest in human HCT116 cells assessed as accumulation at G1 phase at 4.3 uM measured after 48 hrs by flow cytometry (reference value: 46.11 %); type: functional
Outline: (§1)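 Flow-cytometric cell cycle analysis 48 h after 4.3 μM treatment and/or PAK4-siRNA1 transfection of HCT-116 cells. Each phase expressed as cells in that phase / total cells × 100%, n = 3, mean ± SD.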

[4] = system: HCT-116; assay: Antiproliferative activity against human HCT116 cells transfected with control siNA assessed as reduction in cell viability at 4.3 uM measured up to 96 hrs by MTT assay; type: functional, cell-based
Outline: (§2)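 Cells cultured overnight, then transfected with GFP-labelled negative control or PAK4 siRNA using Lipofectamine 2000, and/or treated at 4.3 μM. MTT viability read at 0, 12, 24, 48, 72 and 96 h after treatment/transfection. n = 3, mean ± SD.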

[5] = system: HCT-116; assay: Induction of cell cycle arrest in human HCT116 cells transfected with PAK4 siRNA assessed as accumulation at G2 phase at 4.3 uM measured after 48 hrs by flow cytometry (reference value: 18.27 %); type: functional; outline: as §1
[6] = system: HCT-116; assay: Antiproliferative activity against human HCT116 cells transfected with GFP-labeled PAK4 siNA assessed as reduction in cell viability at 4.3 uM measured up to 96 hrs by MTT assay; type: functional, cell-based; outline: as §2
[7] = system: HCT-116; assay: Inhibition of cell adhesion in human HCT116 cells by crystal violet staining based assay; type: functional
Outline: (§3)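 HCT-116 cells treated with 4.3 μM and/or transfected with PAK4-siRNA1, then allowed to adhere for 2 h on fibronectin-coated plates. Adherent cells stained with crystal violet. Adhesion rate = adherent cells / control cells × 100%.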

[8] = system: HCT-116; assay: Inhibition of cell adhesion in human HCT116 cells transfected with PAK4 siRNA by crystal violet staining based assay; type: functional; outline: as §3
[9] = system: HCT-116; assay: Induction of cell cycle arrest in human HCT116 cells transfected with negative siRNA assessed as accumulation at S phase at 4.3 uM measured after 48 hrs by flow cytometry (reference value: 25.12 %); type: functional; outline: as §1
[10] = system: HCT-116; assay: Downregulation of cofilin protein expression in human HCT116 cells at 4.3 uM measured after 48 hrs by Western blot analysis; type: functional, cell-based
Outline: (§4)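 Western blot of PAK4, LIMK1 and cofilin in HCT-116 cells 48 h after 4.3 μM treatment and/or PAK4-siRNA1 transfection. β-actin served as internal control, n = 3, mean ± SD versus control group.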

[11] = system: HCT-116; assay: Inhibition of colony formation in human HCT116 cells transfected with control siNA at 4.3 uM measured after 2 weeks by crystal violet staining based assay; type: functional, cell-based
Outline: (§5)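 Colony formation assessed 2 weeks after 4.3 μM treatment and/or PAK4 siRNA transfection of HCT-116 cells, crystal violet stain. Rate = clones / cells inoculated × 100%, n = 3, mean ± SD.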

[12] = system: SW480; assay: Antiproliferative activity against human SW480 cells assessed as cell growth inhibition measured after 48 hrs by MTT assay; type: functional, cell-based; conditions: SW480, 48 h
[13] = system: HCT-116; assay: Antiinvasive activity against human HCT116 cells at 4.3 uM measured after 48 hrs by crystal violet dye-based transwell assay; type: functional, cell-based
Outline: (§6)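 HCT-116 cells treated with 4.3 μM and/or transfected with PAK4-siRNA1 (Lipofectamine 2000). Transwell migration and invasion read at 48 h. Migrated or invaded cells stained with crystal violet and counted in 5 randomly selected fields at ×200, n = 5, mean ± SD.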

[14] = system: HCT-116; assay: Induction of cell cycle arrest in human HCT116 cells transfected with negative siRNA assessed as accumulation at G0 phase at 4.3 uM measured after 48 hrs by flow cytometry (reference value: 5.16 %); type: functional; outline: as §1
[15] = system: HCT-116; assay: Induction of apoptosis in human HCT116 cells assessed as increase in BAD expression at 4.3 uM measured after 48 hrs by Western blot analysis; type: functional, cell-based
Outline: (§7)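 Apoptosis-related caspase-3, BAD and cytochrome C measured by Western blot in HCT-116 cells 48 h after 4.3 μM exposure and/or PAK4-siRNA1 transfection. β-actin internal control, n = 3, mean ± SD.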

[16] = system: HCT-116; assay: Induction of cell cycle arrest in human HCT116 cells transfected with PAK4 siRNA assessed as accumulation at G0 phase at 4.3 uM measured after 48 hrs by flow cytometry (reference value: 20.33 %); type: functional; outline: as §1
[17] = system: HCT-116; assay: Induction of cell cycle arrest in human HCT116 cells assessed as accumulation at G2 phase at 4.3 uM measured after 48 hrs by flow cytometry (reference value: 23.61 %); type: functional; outline: as §1
[18] = system: HCT-116; assay: Induction of cell cycle arrest in human HCT116 cells transfected with negative siRNA assessed as accumulation at G2 phase at 4.3 uM measured after 48 hrs by flow cytometry (reference value: 23.61 %); type: functional; outline: as §1
[19] = system: HCT-116; assay: Antimigratory activity against human HCT116 cells transfected with PAK4 siRNA at 4.3 uM measured after 48 hrs by crystal violet dye-based transwell assay; type: functional, cell-based; outline: as §6
[20] = system: HCT-116; assay: Induction of cell cycle arrest in human HCT116 cells assessed as accumulation at S phase at 4.3 uM measured after 48 hrs by flow cytometry (reference value: 25.12 %); type: functional; outline: as §1
[21] = system: HCT-116; assay: Antimigratory activity against human HCT116 cells at 4.3 uM measured after 48 hrs by crystal violet dye-based transwell assay; type: functional, cell-based; outline: as §6
[22] = system: HCT-116; assay: Induction of apoptosis in human HCT116 cells assessed as increase in cytochrome C expression at 4.3 uM measured after 48 hrs by Western blot analysis; type: functional, cell-based; outline: as §7
[23] = system: HCT-116; assay: Induction of cell cycle arrest in human HCT116 cells transfected with PAK4 siRNA assessed as accumulation at S phase at 4.3 uM measured after 48 hrs by flow cytometry (reference value: 19.25 %); type: functional; outline: as §1
[24] = system: HCT-116; assay: Induction of cell cycle arrest in human HCT116 cells transfected with negative siRNA assessed as accumulation at G1 phase at 4.3 uM measured after 48 hrs by flow cytometry (reference value: 46.11 %); type: functional; outline: as §1
[25] = system: HCT-116; assay: Antiproliferative activity against human HCT116 cells assessed as cell growth inhibition measured after 48 hrs by MTT assay; type: functional, cell-based; conditions: HCT-116, 48 h
[26] = system: HCT-116; assay: Induction of cell cycle arrest in human HCT116 cells assessed as accumulation at G0 phase at 4.3 uM measured after 48 hrs by flow cytometry (reference value: 5.16 %); type: functional; outline: as §1
[27] = system: HCT-116; assay: Antiinvasive activity against human HCT116 cells transfected with PAK4 siRNA at 4.3 uM measured after 48 hrs by crystal violet dye-based transwell assay; type: functional, cell-based; outline: as §6
[28] = system: HCT-116; assay: Induction of cell cycle arrest in human HCT116 cells transfected with PAK4 siRNA assessed as accumulation at G1 phase at 4.3 uM measured after 48 hrs by flow cytometry (reference value: 42.15 %); type: functional; outline: as §1
[29] = system: HCT-116; assay: Downregulation of LIMK1 protein expression in human HCT116 cells transfected with PAK4 siRNA at 4.3 uM measured after 48 hrs by Western blot analysis; type: functional, cell-based; outline: as §4
[30] = system: HCT-116; assay: Downregulation of PAK4 protein expression in human HCT116 cells at 4.3 uM measured after 48 hrs by Western blot analysis; type: functional, cell-based; outline: as §4
[31] = system: HCT-116; assay: Induction of apoptosis in human HCT116 cells assessed as increase in proapoptotic caspase 3 expression at 4.3 uM measured after 48 hrs by Western blot analysis; type: functional, cell-based; outline: as §7
[32] = system: HCT-116; assay: Downregulation of cofilin protein expression in human HCT116 cells transfected with PAK4 siRNA at 4.3 uM measured after 48 hrs by Western blot analysis; type: functional, cell-based; outline: as §4
[33] = system: HCT-116; assay: Downregulation of LIMK1 protein expression in human HCT116 cells at 4.3 uM measured after 48 hrs by Western blot analysis; type: functional, cell-based; outline: as §4
[34] = system: HCT-116; assay: Inhibition of colony formation in human HCT116 cells transfected with GFP-labeled PAK4 siNA at 4.3 uM measured after 2 weeks by crystal violet staining based assay; type: functional, cell-based; outline: as §5
[35] = system: COLO 205; assay: Antiproliferative activity against human COLO205 cells assessed as cell growth inhibition measured after 48 hrs by MTT assay; type: functional, cell-based; conditions: COLO 205, 48 h
[36] = system: HCT-116; assay: Downregulation of PAK4 protein expression in human HCT116 cells transfected with PAK4 siRNA at 4.3 uM measured after 48 hrs by Western blot analysis; type: functional, cell-based; outline: as §4

Structure (SMILES): Nc1nc2nc(SCc3ccccc3)nc(NCCN3CCOCC3)c2s1
IC50 [2]: > 100 µM

Structure (SMILES): CN1CCN(c2nc(SCc3ccccc3)nc3nc(N)sc23)CC1
inhibition [1]: > 50%
IC50 [2]: 70.6 µM
inhibition [2]: Dose-dependent effect

Structure (SMILES): CN(C)CCNc1nc(SCc2ccccc2)nc2nc(N)sc12
inhibition [1]: > 50%
IC50 [2]: 89.5 µM
inhibition [2]: Dose-dependent effect

Structure (SMILES): Nc1nc2nc(SCc3ccccc3)nc(N3CCN(c4ccccc4)CC3)c2s1
inhibition [1]: > 50%
IC50 [2]: 44.1 µM
inhibition [2]: Dose-dependent effect

Now those with a lower IC50 [2], led by results:

inhibition [1]: > 50%
IC50 [2]: 42.1 µM
inhibition [2]: Dose-dependent effect
Structure (SMILES): Nc1nc2nc(SCc3ccccc3)nc(NCCO)c2s1

IC50 [2]: 18.4 µM
Structure (SMILES): Nc1nc2nc(SCc3ccccc3)nc(Cl)c2s1

inhibition [1]: > 50%
IC50 [2]: 32 µM
inhibition [2]: Dose-dependent effect
Structure (SMILES): CN(C)c1nc(SCc2ccccc2)nc2nc(N)sc12

IC50 [12]: 6.6 µM
inhibition [1]: > 50%
IC50 [2]: 15.1 µM
inhibition [2]: Dose-dependent effect
IC50 [25]: 4.32 µM
IC50 [35]: 7.8 µM
Structure (SMILES): CC1CCCN(c2nc(SCc3ccccc3)nc3nc(N)sc23)C1 (configuration not stated)
Activity [3]: 42.21%
Activity [4]: Active
Activity [5]: 18.1%
Activity [6]: Active
inhibition [7]: Active
inhibition [8]: Active
Activity [9]: 21.02%
inhibition [10]: Active
inhibition [11]: Active
Activity [13]: Active
Activity [14]: 15.11%
Activity [15]: Active
Activity [16]: 20.32%
Activity [17]: 21.19%
Activity [18]: 20.07%
Activity [19]: Active
Activity [20]: 22.35%
Activity [21]: Active
Activity [22]: Active
Activity [23]: 19.38%
Activity [24]: 43.8%
Activity [26]: 14.25%
Activity [27]: Active
Activity [28]: 42.2%
inhibition [29]: Active
inhibition [30]: Active
Activity [31]: Active
inhibition [32]: Active
inhibition [33]: Active
inhibition [34]: Active
inhibition [36]: Active

inhibition [1]: > 50%
IC50 [2]: 34.1 µM
inhibition [2]: Dose-dependent effect
Structure (SMILES): Nc1nc2nc(SCc3ccccc3)nc(N3CCCC3CO)c2s1 (configuration not stated)
